pIC50: −log10 of the molar value.
Tests used:
[1] = tested on: A549; test: Antiproliferative activity against human A549 cells assessed as reduction in cell proliferation incubated for 48 hrs by MTT assay; assay type: functional, cell-based; details: A549, 48 h
Method in brief: (§1)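 Log-phase cells were plated at 5 × 10^3/well in RPMI-1640 with 10% FBS and cultured 24 h. Compounds were added at graded concentrations (DMSO <0.1%) for 48 h. MTT (5 mg/mL) was added for about 4 h, formazan was dissolved in DMSO and A490 was read. IC50 was calculated from ≥3 independent experiments and reported as mean ± SD. Chrysin served as positive control.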

[2] = tested on: K562; test: Antiproliferative activity against human K562 cells assessed as reduction in cell proliferation incubated for 48 hrs by MTT assay; assay type: functional, cell-based; details: K562, 48 h; method in brief: as §1
[3] = tested on: NCI-H1299; test: Antiproliferative activity against human H1299 cells assessed as reduction in cell proliferation incubated for 48 hrs by MTT assay; assay type: functional, cell-based; details: NCI-H1299, 48 h; method in brief: as §1
[4] = tested on: PC-3; test: Antiproliferative activity against human PC3 cells assessed as reduction in cell proliferation incubated for 48 hrs by MTT assay; assay type: functional, cell-based; details: PC-3, 48 h; method in brief: as §1
[5] = tested on: MRC5; test: Cytotoxicity against human MRC5 cells assessed as reduction in cell proliferation incubated for 48 hrs by MTT assay; assay type: cell-based; details: MRC5, 48 h; method in brief: as §1

SMILES	pIC50 [1]	pIC50 [2]	pIC50 [3]	pIC50 [4]	pIC50 [5]
CN1C(=O)C2(C(C#N)=C(N)Oc3cc4oc(-c5ccccc5)cc(=O)c4c(O)c32)c2cccc(Cl)c21 (stereo not given)	< 4.30	4.38	< 4.30	< 4.30	
CCN1C(=O)C2(C(C#N)=C(N)Oc3cc4oc(-c5ccc(OC)cc5OC)cc(=O)c4c(O)c32)c2cc(Br)ccc21 (stereo not given)	< 4.30	4.79	< 4.30	< 4.30	
Cc1ccc2c(c1)C1(C(=O)N2)C(C#N)=C(N)Oc2cc3oc(-c4ccccc4)cc(=O)c3c(O)c21 (stereo not given)	< 4.30	< 4.30	< 4.30	< 4.30	
N#CC1=C(N)Oc2cc3oc(-c4ccccc4)cc(=O)c3c(O)c2C12C(=O)Nc1cc(Br)ccc12 (stereo not given)	5.03	5.06	4.84	4.61	
CCN1C(=O)C2(C(C#N)=C(N)Oc3cc4oc(-c5ccccc5)cc(=O)c4c(O)c32)c2cc(C)ccc21 (stereo not given)	< 4.30	< 4.30	< 4.30	< 4.30	
Cc1ccc2c(c1)C1(C(=O)N2Cc2ccccc2)C(C#N)=C(N)Oc2cc3oc(-c4ccccc4F)cc(=O)c3c(O)c21 (stereo not given)	< 4.30	< 4.30	< 4.30	< 4.30	
CCN1C(=O)C2(C(C#N)=C(N)Oc3cc4oc(-c5ccc(OC)cc5OC)cc(=O)c4c(O)c32)c2cc(Cl)ccc21 (stereo not given)	< 4.30	5.07	< 4.30	< 4.30	
N#CC1=C(N)Oc2cc3oc(-c4ccccc4)cc(=O)c3c(O)c2C12C(=O)N(Cc1ccccc1)c1c(Cl)cccc12 (stereo not given)	< 4.30	4.32	< 4.30	< 4.30	
CN1C(=O)C2(C(C#N)=C(N)Oc3cc4oc(-c5ccccc5)cc(=O)c4c(O)c32)c2cc(Cl)ccc21 (stereo not given)	5.33	5.36	4.95	4.67	
N#CC1=C(N)Oc2cc3oc(-c4ccccc4)cc(=O)c3c(O)c2C12C(=O)N(Cc1ccccc1)c1ccc(Br)cc12 (stereo not given)	< 4.30	4.44	< 4.30	< 4.30	
Cc1ccc2c(c1)C1(C(=O)N2Cc2ccccc2)C(C#N)=C(N)Oc2cc3oc(-c4ccccc4)cc(=O)c3c(O)c21 (stereo not given)	< 4.30	< 4.30	< 4.30	< 4.30	
COc1ccc(-c2cc(=O)c3c(O)c4c(cc3o2)OC(N)=C(C#N)C42C(=O)N(C)c3ccc(C)cc32)c(OC)c1 (stereo not given)	< 4.30	4.92	< 4.30	< 4.30	
N#CC1=C(N)Oc2cc3oc(-c4ccccc4)cc(=O)c3c(O)c2C12C(=O)N(Cc1ccccc1)c1ccc(F)cc12 (stereo not given)	< 4.30	< 4.30	< 4.30	< 4.30	
CC(C)(C)OC(=O)CN1C(=O)C2(C(C#N)=C(N)Oc3cc4oc(-c5ccccc5)cc(=O)c4c(O)c32)c2ccccc21 (stereo not given)	< 4.30	< 4.30	< 4.30	< 4.30	
N#CC1=C(N)Oc2cc3oc(-c4ccccc4)cc(=O)c3c(O)c2C12C(=O)N(c1ccccc1)c1ccccc12 (stereo not given)	< 4.30	< 4.30	< 4.30	< 4.30	
CN1C(=O)C2(C(C#N)=C(N)Oc3cc4oc(-c5ccccc5)cc(=O)c4c(O)c32)c2ccccc21 (stereo not given)	< 4.30	< 4.30	< 4.30	< 4.30	
CCN1C(=O)C2(C(C#N)=C(N)Oc3cc4oc(-c5ccccc5)cc(=O)c4c(O)c32)c2cccc(C)c21 (stereo not given)	< 4.30	< 4.30	< 4.30	< 4.30	
N#CC1=C(N)Oc2cc3oc(-c4ccccc4)cc(=O)c3c(O)c2C12C(=O)Nc1ccccc12 (stereo not given)	4.42	4.44	< 4.30	< 4.30	
Cc1ccc2c(c1)C1(C(=O)N2C)C(C#N)=C(N)Oc2cc3oc(-c4ccccc4)cc(=O)c3c(O)c21 (stereo not given)	5.15	5.23	4.99	< 4.30	
COc1ccc(-c2cc(=O)c3c(O)c4c(cc3o2)OC(N)=C(C#N)C42C(=O)N(Cc3ccccc3)c3ccccc32)c(OC)c1 (stereo not given)	< 4.30	< 4.30	< 4.30	< 4.30	
O=c1cc(-c2ccccc2)oc2cc(O)cc(O)c12 [CHRYSIN]	< 4.30	< 4.30	< 4.30	< 4.30	< 4.00
N#CC1=C(N)Oc2cc3oc(-c4ccccc4)cc(=O)c3c(O)c2C12C(=O)Nc1cc(Cl)ccc12 (stereo not given)	5.07	5.03	4.78	4.59	
N#CC1=C(N)Oc2cc3oc(-c4ccccc4)cc(=O)c3c(O)c2C12C(=O)Nc1c(Cl)cccc12 (stereo not given)	< 4.30	4.43	< 4.30	< 4.30	
Cc1cccc2c1N(Cc1ccccc1)C(=O)C21C(C#N)=C(N)Oc2cc3oc(-c4ccccc4)cc(=O)c3c(O)c21 (stereo not given)	< 4.30	< 4.30	< 4.30	< 4.30	
COc1ccc2c(c1)C1(C(=O)N2Cc2ccccc2)C(C#N)=C(N)Oc2cc3oc(-c4ccccc4)cc(=O)c3c(O)c21 (stereo not given)	< 4.30	< 4.30	< 4.30	< 4.30	
N#CC1=C(N)Oc2cc3oc(-c4ccccc4)cc(=O)c3c(O)c2C12C(=O)N(Cc1ccccc1)c1ccc(Cl)cc12 (stereo not given)	< 4.30	4.44	< 4.30	< 4.30	
